In brackets after ≈: the same amount, converted by molar mass.
How the values were obtained:
[1] = Cytotoxicity against human DU145 cells by MTT assay; assay type: functional, cell-based; conditions: DU-145
Bacillus subtilis [2] = assay: Antibacterial activity against Bacillus subtilis MTCC 121 after 24 hrs by well diffusion assay; assay type: functional; conditions: MTCC 121, 24 h
Raoultella planticola = assay: Antibacterial activity against Klebsiella planticola MTCC 530 after 24 hrs by well diffusion assay; assay type: functional; conditions: MTCC 530, 24 h
MDA-MB-231 = assay: Cytotoxicity against human MDA-MB-231 cells by MTT assay; assay type: functional, cell-based
[3] = Cytotoxicity against human SKOV3 cells by MTT assay; assay type: functional, cell-based; conditions: SK-OV-3
Escherichia coli = assay: Antibacterial activity against Escherichia coli MTCC 739 after 24 hrs by well diffusion assay; assay type: functional; conditions: MTCC 739, 24 h
Candida albicans [4] = assay: Antifungal activity against Candida albicans MTCC 3017 after 24 hrs by well diffusion assay; assay type: functional; conditions: MTCC 3017, 24 h
Method in brief: (§1)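 Well diffusion screen against Candida and related fungal strains. Read-out is MIC in µg/mL, with miconazole as the reference drug.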

HepG2 = assay: Cytotoxicity against human HepG2 cells by MTT assay; assay type: functional, cell-based
Micrococcus luteus [5] = assay: Antibacterial activity against Micrococcus luteus MTCC 2470 after 24 hrs by well diffusion assay; assay type: functional; conditions: MTCC 2470, 24 h
Staphylococcus aureus [6] = assay: Antibacterial activity against Staphylococcus aureus MTCC 96 after 24 hrs by well diffusion assay; assay type: functional; conditions: MTCC 96, 24 h
Staphylococcus aureus [7] = assay: Antibacterial activity against Staphylococcus aureus MLS-16 MTCC 2940 after 24 hrs by well diffusion assay; assay type: functional; conditions: MLS-16 MTCC 2940, 24 h
Pseudomonas aeruginosa = assay: Antibacterial activity against Pseudomonas aeruginosa MTCC 2453 after 24 hrs by well diffusion assay; assay type: functional; conditions: MTCC 2453, 24 h
Staphylococcus aureus [8] = assay: Bactericidal activity against Staphylococcus aureus MTCC 96 after 24 hrs; assay type: functional; conditions: MTCC 96, 24 h
Method in brief: (§2)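 Minimum bactericidal concentration was determined on four Gram-positive strains, for the compounds active in the preliminary antibacterial screen.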

Nakaseomyces glabratus = assay: Antifungal activity against Candida glabrata MTCC 3019 after 24 hrs by well diffusion assay; assay type: functional; conditions: MTCC 3019, 24 h; method in brief: as §1
Bacillus subtilis [9] = assay: Bactericidal activity against Bacillus subtilis MTCC 121 after 24 hrs by well diffusion assay; assay type: functional; conditions: MTCC 121, 24 h; method in brief: as §2
Staphylococcus aureus [10] = assay: Bactericidal activity against Staphylococcus aureus MLS-16 MTCC 2940 after 24 hrs; assay type: functional; conditions: MLS-16 MTCC 2940, 24 h; method in brief: as §2
Pichia kudriavzevii = assay: Antifungal activity against Pichia kudriavzevii MTCC 3020 after 24 hrs by well diffusion assay; assay type: functional; conditions: MTCC 3020, 24 h; method in brief: as §1
Bacillus subtilis [11] = assay: Antibiofilm activity against Bacillus subtilis MTCC 121 after 24 hrs by well diffusion assay by crystal violet staining based method; assay type: functional, organism-based; conditions: MTCC 121, 24 h
Method in brief: (§3)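 Biofilm inhibition was tested on the four Gram-positive strains, using crystal violet staining.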

Candida parapsilosis [12] = assay: Inhibition of ergosterol biosynthesis in Candida parapsilosis MTCC 1744 assessed as mean ergosterol content at 2 ug/ml after 20 hrs by spectrophotometric analysis (Rvb=1.62 +/- 0.08 ug/ml); assay type: functional
Candida albicans [13] = assay: Antifungal activity against Candida albicans MTCC 3018 after 24 hrs by well diffusion assay; assay type: functional; conditions: MTCC 3018, 24 h; method in brief: as §1
[Candida] aaseri = Antifungal activity against Candida aaseri MTCC 1962 after 24 hrs by well diffusion assay; assay type: functional; conditions: Yamadazyma aaseri, MTCC 1962, 24 h; method in brief: as §1
Candida albicans [14] = assay: Antifungal activity against Candida albicans MTCC 4748 after 24 hrs by well diffusion assay; assay type: functional; conditions: MTCC 4748, 24 h; method in brief: as §1
Candida albicans [15] = assay: Antifungal activity against Candida albicans MTCC 1637 after 24 hrs by well diffusion assay; assay type: functional; conditions: MTCC 1637, 24 h; method in brief: as §1
Candida parapsilosis [16] = assay: Antifungal activity against Candida parapsilosis MTCC 1744 after 24 hrs by well diffusion assay; assay type: functional; conditions: Lodderomyces parapsilosis, MTCC 1744, 24 h; method in brief: as §1
Candida albicans [17] = assay: Antifungal activity against Candida albicans MTCC 854 after 24 hrs by well diffusion assay; assay type: functional; conditions: MTCC 854, 24 h; method in brief: as §1
Candida albicans [18] = assay: Antifungal activity against Candida albicans MTCC 7315 after 24 hrs by well diffusion assay; assay type: functional; conditions: MTCC 7315, 24 h; method in brief: as §1
Candida albicans [19] = assay: Antifungal activity against Candida albicans MTCC 183 after 24 hrs by well diffusion assay; assay type: functional; conditions: MTCC 183, 24 h; method in brief: as §1
Candida parapsilosis [20] = assay: Inhibition of ergosterol biosynthesis in Candida parapsilosis MTCC 1744 assessed as mean ergosterol content at 4 ug/ml after 20 hrs by spectrophotometric analysis (Rvb=1.62 +/- 0.08 ug/ml); assay type: functional
Staphylococcus aureus [21] = assay: Antibiofilm activity against Staphylococcus aureus MLS-16 MTCC 2940 after 24 hrs by crystal violet staining based method; assay type: functional, organism-based; conditions: MLS-16 MTCC 2940, 24 h; method in brief: as §3
Micrococcus luteus [22] = assay: Bactericidal activity against Micrococcus luteus MTCC 2470 after 24 hrs; assay type: functional; conditions: MTCC 2470, 24 h; method in brief: as §2
Pichia sporocuriosa = assay: Antifungal activity against Issatchenkia hanoiensis MTCC 4755 after 24 hrs by well diffusion assay; assay type: functional; conditions: MTCC 4755, 24 h; method in brief: as §1
Staphylococcus aureus [23] = assay: Antibiofilm activity against Staphylococcus aureus MTCC 96 after 24 hrs by crystal violet staining based method; assay type: functional, organism-based; conditions: MTCC 96, 24 h; method in brief: as §3
Candida albicans [24] = assay: Antifungal activity against Candida albicans MTCC 227 after 24 hrs by well diffusion assay; assay type: functional; conditions: MTCC 227, 24 h; method in brief: as §1
Candida albicans [25] = assay: Antifungal activity against Candida albicans MTCC 3958 after 24 hrs by well diffusion assay; assay type: functional; conditions: MTCC 3958, 24 h; method in brief: as §1
Micrococcus luteus [26] = assay: Antibiofilm activity against Micrococcus luteus MTCC 2470 after 24 hrs by crystal violet staining based method; assay type: functional, organism-based; conditions: MTCC 2470, 24 h; method in brief: as §3
Candida parapsilosis [27] = assay: Inhibition of ergosterol biosynthesis in Candida parapsilosis MTCC 1744 assessed as mean ergosterol content at 16 ug/ml after 20 hrs by spectrophotometric analysis (Rvb=1.62 +/- 0.08 ug/ml); assay type: functional
Candida parapsilosis [28] = assay: Inhibition of ergosterol biosynthesis in Candida parapsilosis MTCC 1744 assessed as mean ergosterol content at 8 ug/ml after 20 hrs by spectrophotometric analysis (Rvb=1.62 +/- 0.08 ug/ml); assay type: functional

## CCCCCCCCC(CCCCCCCCC(=O)OC)SCC(=O)N[C@@H](Cc1ccccc1)C(=O)OC (stereo partly specified)
[1]
  IC50: 49.1 µM
Bacillus subtilis [2]
  MIC: > 125 µg/mL
Raoultella planticola
  MIC: > 125 µg/mL
MDA-MB-231
  IC50: 38.6 µM
[3]
  IC50: 42.5 µM
Escherichia coli
  MIC: > 125 µg/mL
Candida albicans [4]
  MIC: > 125 µg/mL
HepG2
  IC50: 33.6 µM
Micrococcus luteus [5]
  MIC: > 125 µg/mL
Staphylococcus aureus [6]
  MIC: > 125 µg/mL
Staphylococcus aureus [7]
  MIC: > 125 µg/mL
Pseudomonas aeruginosa
  MIC: > 125 µg/mL

## CCCCCCCCC(CCCCCCCCC(=O)OC)SCC(=O)N[C@@H](CC(C)C)C(=O)OC (stereo partly specified)
[1]
  IC50: 215 µM
Bacillus subtilis [2]
  MIC: > 125 µg/mL
Raoultella planticola
  MIC: > 125 µg/mL
MDA-MB-231
  IC50: 152 µM
Escherichia coli
  MIC: > 125 µg/mL
Candida albicans [4]
  MIC: > 125 µg/mL
Micrococcus luteus [5]
  MIC: > 125 µg/mL
Staphylococcus aureus [6]
  MIC: > 125 µg/mL
Staphylococcus aureus [7]
  MIC: > 125 µg/mL
Pseudomonas aeruginosa
  MIC: > 125 µg/mL

## COc1cccc2c1C(=O)c1c(O)c3c(c(O)c1C2=O)C[C@@](O)(C(=O)CO)C[C@@H]3O[C@H]1C[C@H](N)[C@H](O)[C@H](C)O1 [DOXORUBICIN]
MDA-MB-231
  IC50: 0.7 µM
[3]
  IC50: 0.8 µM
HepG2
  IC50: 0.8 µM

## CCCCCCCCC(CCCCCCCCC(=O)OC)SCC(=O)N[C@@H](C)C(=O)OC (stereo partly specified)
Staphylococcus aureus [8]
  MBC: 31.2 µg/mL (≈ 65.9 µM)
Nakaseomyces glabratus
  MFC: 31.2 µg/mL (≈ 65.9 µM)
  MIC: 31.2 µg/mL (≈ 65.9 µM)
Bacillus subtilis [9]
  MBC: 7.8 µg/mL (≈ 16.5 µM)
Staphylococcus aureus [10]
  MBC: 15.6 µg/mL (≈ 32.9 µM)
Pichia kudriavzevii
  MFC: 15.6 µg/mL (≈ 32.9 µM)
  MIC: 15.6 µg/mL (≈ 32.9 µM)
Bacillus subtilis [11]
  IC50: 2.8 µM
Candida parapsilosis [12]
  Activity: 1.41 µg/mL
[1]
  IC50: 154 µM
Bacillus subtilis [2]
  MIC: 3.9 µg/mL (≈ 8.23 µM)
Candida albicans [13]
  MFC: 31.2 µg/mL (≈ 65.9 µM)
  MIC: 15.6 µg/mL (≈ 32.9 µM)
[Candida] aaseri
  MFC: 31.2 µg/mL (≈ 65.9 µM)
  MIC: 15.6 µg/mL (≈ 32.9 µM)
Raoultella planticola
  MIC: > 125 µg/mL
Candida albicans [14]
  MFC: 15.6 µg/mL (≈ 32.9 µM)
  MIC: 15.6 µg/mL (≈ 32.9 µM)
Candida albicans [15]
  MFC: 31.2 µg/mL (≈ 65.9 µM)
  MIC: 31.2 µg/mL (≈ 65.9 µM)
Candida parapsilosis [16]
  MFC: 7.8 µg/mL (≈ 16.5 µM)
  MIC: 7.8 µg/mL (≈ 16.5 µM)
Candida albicans [17]
  MFC: 62.5 µg/mL (≈ 132 µM)
  MIC: 31.2 µg/mL (≈ 65.9 µM)
MDA-MB-231
  IC50: 98.7 µM
[3]
  IC50: 114 µM
Candida albicans [18]
  MFC: 31.2 µg/mL (≈ 65.9 µM)
  MIC: 15.6 µg/mL (≈ 32.9 µM)
Candida albicans [19]
  MFC: 15.6 µg/mL (≈ 32.9 µM)
  MIC: 7.8 µg/mL (≈ 16.5 µM)
Escherichia coli
  MIC: > 125 µg/mL
Candida albicans [4]
  MIC: 7.8 µg/mL (≈ 16.5 µM)
Candida parapsilosis [20]
  Activity: 0.63 µg/mL
Staphylococcus aureus [21]
  IC50: 3.2 µM
Micrococcus luteus [22]
  MBC: 7.8 µg/mL (≈ 16.5 µM)
Pichia sporocuriosa
  MFC: 31.2 µg/mL (≈ 65.9 µM)
  MIC: 15.6 µg/mL (≈ 32.9 µM)
Staphylococcus aureus [23]
  IC50: 9.3 µM
HepG2
  IC50: 102 µM
Micrococcus luteus [5]
  MIC: 7.8 µg/mL (≈ 16.5 µM)
Candida albicans [24]
  MFC: 31.2 µg/mL (≈ 65.9 µM)
  MIC: 15.6 µg/mL (≈ 32.9 µM)
Candida albicans [25]
  MFC: 15.6 µg/mL (≈ 32.9 µM)
  MIC: 7.8 µg/mL (≈ 16.5 µM)
Micrococcus luteus [26]
  IC50: 4.1 µM
Staphylococcus aureus [6]
  MIC: 15.6 µg/mL (≈ 32.9 µM)
Staphylococcus aureus [7]
  MIC: 7.8 µg/mL (≈ 16.5 µM)
Candida parapsilosis [27]
  Activity: 0.11 µg/mL
Pseudomonas aeruginosa
  MIC: > 125 µg/mL
Candida parapsilosis [28]
  Activity: 0.38 µg/mL

## CCCCCCCCC(CCCCCCCCC(=O)OC)SCC(=O)NCC(=O)OC (stereo unspecified)
Bacillus subtilis [9]
  MBC: 3.9 µg/mL (≈ 8.48 µM)
Bacillus subtilis [11]
  IC50: 4.4 µM
[1]
  IC50: 30.8 µM
Bacillus subtilis [2]
  MIC: 7.8 µg/mL (≈ 17 µM)
Raoultella planticola
  MIC: > 125 µg/mL
MDA-MB-231
  IC50: 31.4 µM
[3]
  IC50: 25.2 µM
Escherichia coli
  MIC: > 125 µg/mL
Candida albicans [4]
  MIC: 31.2 µg/mL (≈ 67.9 µM)
Micrococcus luteus [22]
  MBC: 31.2 µg/mL (≈ 67.9 µM)
HepG2
  IC50: 29.6 µM
Micrococcus luteus [5]
  MIC: 15.6 µg/mL (≈ 33.9 µM)
Micrococcus luteus [26]
  IC50: 8.2 µM
Staphylococcus aureus [6]
  MIC: > 125 µg/mL
Staphylococcus aureus [7]
  MIC: > 125 µg/mL
Pseudomonas aeruginosa
  MIC: > 125 µg/mL

— ChEMBL document CHEMBL3745670, “Synthesis and biological evaluation of novel lipoamino acid derivatives” (Bioorg Med Chem Lett, 2016)
